The values below come from ChEMBL document CHEMBL1949525, “Boranophosphate isoster controls P2Y-receptor subtype selectivity and metabolic stability of dinucleoside polyphosphate analogues” (J Med Chem, 2012).

Series [1] deals with e-NPP1. The series is described as follows: (§1) Stability of the compound assessed as human e-NPP1-mediated hydrolysis at pH 8.5 after 20 mins by HPLC analysis. The format is ADME. Conditions: human, human e-NPP1 enzyme, pH 8.5; read-out: Drug degradation. An outline of the steps: (§2)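 Human NPP1 preparation preincubated 3 min at 37 °C in 1 mM CaCl2, 200 mM NaCl, 10 mM KCl, 100 mM Tris, pH 8.5. Started with 0.2 mM dinucleotide solution (added volume) and stopped after 20 min in ice-cold perchloric acid. Neutralised with KOH, then NMP formation followed by HPLC. Percent substrate hydrolysed is the mean of two experiments run in triplicate.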

Series [2] is described as follows: as §1. Conditions: buffer, pH 8.5, 20 min; for Drug degradation: 20 min. Type of series: ADME. In a few lines: as §2
Series [3] can be described thus: Chemical stability of the compound at pH mimicking gastric juice acidity. The format is physicochemical. Conditions: simulated gi fluid.
The nature of series [4]: Chemical stability of the compound at physiological conditions. The format is physicochemical.
The target of series [5] is P2Y purinoceptor 1 (Meleagris gallopavo) (UniProt P49652). The series can be described thus: (§3) Agonist activity at turkey P2Y purinoceptor 1 expressed in human 1321N1 cells assessed as increase in intracellular calcium concentration by spectrofluorimetry. Type of series: functional, cell-based. (In general: Calcium assays in cells follow changes in intracellular calcium, usually with a dye or a luminescent sensor.)

The target of series [6] is T1, P2Y purinoceptor 2 (Homo sapiens, UniProt P41231). The series can be described thus: Agonist activity at human P2Y purinoceptor 2 expressed in human 1321N1 cells assessed as increase in intracellular calcium concentration by spectrofluorimetry. Type of series: functional, cell-based. Conditions: for EC50: 1321-n1.
The target of series [7] is P2Y purinoceptor 1 (Meleagris gallopavo, UniProt P49652). Described as §3. The following applies: read-out: EC50. Type of series: functional, cell-based.
Series [8] concerns the target T2, P2Y purinoceptor 4 (Homo sapiens, UniProt P51582). The series can be described thus: Agonist activity at human P2Y purinoceptor 4 expressed in human 1321N1 cells assessed as increase in intracellular calcium concentration by spectrofluorimetry. Type of series: functional, cell-based. Conditions: 1321-n1. In a few lines: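 1321N1 astrocytoma cells (no endogenous P2Y receptors) stably expressing hP2Y4, grown in DMEM with 5% FBS, penicillin/streptomycin and 500 μg/mL G-418. Fura-2-loaded cell suspensions; compounds applied at various concentrations, 37 °C, 10 mM Hepes-buffered saline pH 7.4 with 1 mM CaCl2/MgCl2. Peak [Ca2+]i rise by dual-excitation fluorometry gives EC50; UTP reference agonist; three experiments on separate days.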

Series [9] concerns the target P2Y purinoceptor 6 (Rattus norvegicus, UniProt Q63371). The series is described as follows: Agonist activity at rat P2Y purinoceptor 6 expressed in human 1321N1 cells assessed as increase in intracellular calcium concentration by spectrofluorimetry. The format is functional, cell-based. Conditions: for pEC50: read-out: EC50; for EC50: 1321-n1. In a few lines:
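1321N1 astrocytoma cells lacking endogenous P2Y receptors, stably transfected with turkey P2Y1, human P2Y2, human P2Y4 or rat P2Y6, grown in DMEM with 5% FBS, penicillin/streptomycin and 500 µg/mL G-418. Fura-2-loaded cell suspensions were exposed at 37 °C in 10 mM Hepes-buffered saline, pH 7.4, with 1 mM CaCl2 and 1 mM MgCl2. Peak [Ca2+]i rise by dual-excitation spectrofluorometry across concentrations; EC50 from curve fits; three experiments on separate days per subtype.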

In series [10] the target is P2Y purinoceptor 1 (Meleagris gallopavo) (UniProt P49652). The series can be described thus: Antagonist activity at turkey P2Y purinoceptor 1 expressed in human 1321N1 cells assessed as inhibition of 2-Sme-ADP-induced increase in intracellular calcium concentration by spectrofluorimetry. The format is functional, cell-based. In a few lines: (§4)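 Fura-2-loaded 1321N1 transfectants (turkey P2Y1, human P2Y2/P2Y4, rat P2Y6) in Hepes-buffered saline, pH 7.4, at 37 °C. Analogues were tested against equimolar reference agonist: 2-MeS-ADP for P2Y1, UTP for P2Y2/4, UDP for P2Y6. Blockade of the [Ca2+]i rise was followed by dual-excitation spectrofluorometry.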

Series [11] has as its target T1, P2Y purinoceptor 2. The series is described as follows: Antagonist activity at human P2Y purinoceptor 2 expressed in human 1321N1 cells assessed as inhibition of UTP-induced increase in intracellular calcium concentration by spectrofluorimetry. The format is functional, cell-based. An outline of the steps: as §4
For series [12], the target named is T2, P2Y purinoceptor 4. The series can be described thus: Antagonist activity at human P2Y purinoceptor 4 expressed in human 1321N1 cells assessed as inhibition of UTP-induced increase in intracellular calcium concentration by spectrofluorimetry. The format is functional, cell-based. In a few lines: as §4
Series [13] has as its target P2Y purinoceptor 6 (Rattus norvegicus) (UniProt Q63371). The series is described as follows: Antagonist activity at rat P2Y purinoceptor 6 expressed in human 1321N1 cells assessed as inhibition of UDP-induced increase in intracellular calcium concentration by spectrofluorimetry. Type of series: functional, cell-based. An outline of the steps:
as §4

Series [14] has as its target P2Y purinoceptor 1 (Meleagris gallopavo) (UniProt P49652). The series is described as follows: Agonist activity at turkey P2Y purinoceptor 1 expressed in human 1321N1 cells assessed as increase in intracellular calcium concentration at 100 uM by spectrofluorimetry. The format is functional, cell-based.

pEC50: −log10 of the molar value. The source made the active and inactive calls. No cut-off for these calls is given here.

Usually pEC50 stands for the negative decadic logarithm of the EC50, by convention in mol/L.

Chain of P2Y purinoceptor 6 (Rattus norvegicus) (Q63371 whole entry): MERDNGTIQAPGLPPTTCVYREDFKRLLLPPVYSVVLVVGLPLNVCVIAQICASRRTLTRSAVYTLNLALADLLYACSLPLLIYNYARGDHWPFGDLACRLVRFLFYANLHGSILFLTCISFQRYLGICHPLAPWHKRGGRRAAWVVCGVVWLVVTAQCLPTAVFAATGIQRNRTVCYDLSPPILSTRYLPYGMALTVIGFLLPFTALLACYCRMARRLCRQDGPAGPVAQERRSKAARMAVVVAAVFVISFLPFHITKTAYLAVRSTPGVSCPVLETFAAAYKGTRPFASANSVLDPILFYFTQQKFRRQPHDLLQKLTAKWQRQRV
Chain of P2Y purinoceptor 6 (Q63371 whole entry): as above
T1 sequence (P41231 whole entry): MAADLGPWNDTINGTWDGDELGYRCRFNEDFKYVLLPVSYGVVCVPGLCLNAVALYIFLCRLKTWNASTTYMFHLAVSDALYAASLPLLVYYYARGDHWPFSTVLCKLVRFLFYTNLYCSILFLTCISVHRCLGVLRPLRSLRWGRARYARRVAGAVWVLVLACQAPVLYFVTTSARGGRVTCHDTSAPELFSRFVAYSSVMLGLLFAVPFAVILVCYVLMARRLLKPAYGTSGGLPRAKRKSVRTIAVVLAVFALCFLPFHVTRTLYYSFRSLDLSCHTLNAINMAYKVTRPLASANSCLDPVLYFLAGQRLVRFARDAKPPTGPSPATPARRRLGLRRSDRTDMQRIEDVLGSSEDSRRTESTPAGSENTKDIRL
Chain of P2Y purinoceptor 1 (P49652 whole entry): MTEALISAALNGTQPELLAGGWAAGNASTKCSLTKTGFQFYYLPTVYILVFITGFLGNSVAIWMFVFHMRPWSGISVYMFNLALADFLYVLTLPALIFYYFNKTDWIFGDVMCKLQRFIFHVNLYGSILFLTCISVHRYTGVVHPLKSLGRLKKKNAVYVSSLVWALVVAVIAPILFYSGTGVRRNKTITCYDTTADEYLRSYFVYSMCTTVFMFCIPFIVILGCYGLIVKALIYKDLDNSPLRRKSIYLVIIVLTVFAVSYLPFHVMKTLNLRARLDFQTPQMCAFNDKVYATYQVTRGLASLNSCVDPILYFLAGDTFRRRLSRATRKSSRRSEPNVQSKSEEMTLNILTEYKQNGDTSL
Chain of P2Y purinoceptor 1 (Meleagris gallopavo) (P49652 whole entry): as above
T2 sequence (P51582 whole entry): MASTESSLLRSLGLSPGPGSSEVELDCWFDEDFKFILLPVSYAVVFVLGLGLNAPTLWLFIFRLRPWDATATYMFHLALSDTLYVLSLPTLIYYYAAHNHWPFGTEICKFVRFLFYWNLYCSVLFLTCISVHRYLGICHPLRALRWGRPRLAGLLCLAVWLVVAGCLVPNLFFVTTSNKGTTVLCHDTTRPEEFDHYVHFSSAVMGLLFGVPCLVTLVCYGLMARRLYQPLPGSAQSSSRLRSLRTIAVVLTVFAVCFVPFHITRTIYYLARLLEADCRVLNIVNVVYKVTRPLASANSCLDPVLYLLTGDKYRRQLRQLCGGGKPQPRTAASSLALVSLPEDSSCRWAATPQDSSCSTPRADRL

As to `Nc1ncnc2c1ncn2[C@@H]1O[C@H](COP(=O)(O)OP(=O)(O)OP(=O)(O)OP(=O)(O)OC[C@H]2O[C@@H](n3ccc(=O)[nH]c3=O)[C@H](O)[C@@H]2O)[C@@H](O)[C@H]1O`, in series [1], the metabolised at 20 min was determined as 18%.

Turning to `BP(=O)(OP(=O)(O)OC[C@H]1O[C@@H](n2ccc(=O)[nH]c2=O)[C@H](O)[C@@H]1O)OP(=O)(O)OC[C@H]1O[C@@H](n2ccc(=O)[nH]c2=O)[C@H](O)[C@@H]1O.CCCCN(CCCC)CCCC.CCCCN(CCCC)CCCC.CCCCN(CCCC)CCCC`, the Stability entry in series [2], in [3] and in [4] was “Stable” throughout. The outcome in series [5] and in series [6] was inactive.

Turning to `O=c1ccn([C@@H]2O[C@H](COP(=O)(O)OP(=O)(O)OP(=O)(O)OC[C@H]3O[C@@H](n4ccc(=O)[nH]c4=O)[C@H](O)[C@@H]3O)[C@@H](O)[C@H]2O)c(=O)[nH]1`, the metabolised at 20 min in series [1] turned out to be 21%.

With `Nc1ncnc2c1ncn2[C@@H]1O[C@H](COP(=O)(O)OP(=O)(O)OP(=O)(O)OC[C@H]2O[C@@H](n3cnc4c(N)ncnc43)[C@H](O)[C@@H]2O)[C@@H](O)[C@H]1O`, the metabolised at 20 min in series [1] turned out to be 22%.

Regarding `BP(=O)(OP(=O)(O)OC[C@H]1O[C@@H](n2cnc3c(N)ncnc32)[C@H](O)[C@@H]1O)OP(=O)(O)OP(=O)(O)OC[C@H]1O[C@@H](n2cnc3c(N)ncnc32)[C@H](O)[C@@H]1O.CCCCN(CCCC)CCCC.CCCCN(CCCC)CCCC.CCCCN(CCCC)CCCC.CCCCN(CCCC)CCCC` (stereo in doubt; 6A), the metabolised at 20 min in series [1] turned out to be 1.6%. In addition, in series [7], the pEC50 was 5.52. In addition, the EC50 result in series [6] and in [8] was “Not Active” in each case.

Regarding `BP(=O)(OP(=O)(O)OC[C@H]1O[C@@H](n2ccc(=O)[nH]c2=O)[C@H](O)[C@@H]1O)OP(=O)(O)OP(=O)(O)OC[C@H]1O[C@@H](n2ccc(=O)[nH]c2=O)[C@H](O)[C@@H]1O.CCCCN(CCCC)CCCC.CCCCN(CCCC)CCCC.CCCCN(CCCC)CCCC.CCCCN(CCCC)CCCC` (stereo in doubt; 7A), in series [1], the metabolised at 20 min is 3%. Besides, the EC50 entry in series [8] was “Not Active”. The pEC50 in series [9] was 5.71.

Turning to `BP(=O)(OP(=O)(O)OC[C@H]1O[C@@H](n2ccc(=O)[nH]c2=O)[C@H](O)[C@@H]1O)OP(=O)(O)OP(=O)(O)OC[C@H]1O[C@@H](n2ccc(=O)[nH]c2=O)[C@H](O)[C@@H]1O.CCCCN(CCCC)CCCC.CCCCN(CCCC)CCCC.CCCCN(CCCC)CCCC.CCCCN(CCCC)CCCC` (stereo in doubt; 7B), the outcome in series [10], in series [11], in [12] and in [13] was inactive. Further, the outcome in series [14] was Active.

As for `BP(=O)(OP(=O)(O)OC[C@H]1O[C@@H](n2cnc3c(N)ncnc32)[C@H](O)[C@@H]1O)OP(=O)(O)OP(=O)(O)OC[C@H]1O[C@@H](n2ccc(=O)[nH]c2=O)[C@H](O)[C@@H]1O.CCCCN(CCCC)CCCC.CCCCN(CCCC)CCCC.CCCCN(CCCC)CCCC.CCCCN(CCCC)CCCC` (stereo in doubt; 8A) [listing 1 of 2 here], the metabolised at 20 min in series [1] is 1.5%. Besides, the EC50 result in series [6] and in series [8] was “Not Active” throughout. Moreover, the pEC50 in [9] was 5.89.

As for `BP(=O)(OP(=O)(O)OC[C@H]1O[C@@H](n2cnc3c(N)ncnc32)[C@H](O)[C@@H]1O)OP(=O)(O)OP(=O)(O)OC[C@H]1O[C@@H](n2ccc(=O)[nH]c2=O)[C@H](O)[C@@H]1O.CCCCN(CCCC)CCCC.CCCCN(CCCC)CCCC.CCCCN(CCCC)CCCC.CCCCN(CCCC)CCCC` (stereo in doubt; 8A) [listing 2 of 2 here], the result in series [10], in series [11], in series [12] and in series [13] was inactive. In addition, the outcome in series [14] was Active.

As to `BP(=O)(OP(=O)(O)OC[C@H]1O[C@@H](n2ccc(=O)[nH]c2=O)[C@H](O)[C@@H]1O)OP(=O)(O)OP(=O)(O)OC[C@H]1O[C@@H](n2cnc3c(N)ncnc32)[C@H](O)[C@@H]1O.CCCCN(CCCC)CCCC.CCCCN(CCCC)CCCC.CCCCN(CCCC)CCCC.CCCCN(CCCC)CCCC` (stereo in doubt; 9A), the metabolised at 20 min in series [1] was 3%. Besides, the negative-log EC50 (pEC50) in [7] was 6.30; in series [9], 4.68. Besides, the EC50 result in series [8] is reported as “Not Active”.

As for `BP(=O)(OC[C@H]1O[C@@H](n2cnc3c(N)ncnc32)[C@H](O)[C@@H]1O)OP(=O)(O)OP(=O)(O)OC[C@H]1O[C@@H](n2cnc3c(N)ncnc32)[C@H](O)[C@@H]1O.CCCCN(CCCC)CCCC.CCCCN(CCCC)CCCC.CCCCN(CCCC)CCCC` (stereo in doubt; 10A), the Drug degradation in series [2] was 0%. Also, the pEC50 in series [7] was 6.12. In addition, the EC50 entry in [6], in [8] and in series [9] was “Not Active” each time.

In the case of `BP(=O)(OC[C@H]1O[C@@H](n2ccc(=O)[nH]c2=O)[C@H](O)[C@@H]1O)OP(=O)(O)OP(=O)(O)OC[C@H]1O[C@@H](n2ccc(=O)[nH]c2=O)[C@H](O)[C@@H]1O.CCCCN(CCCC)CCCC.CCCCN(CCCC)CCCC.CCCCN(CCCC)CCCC` (stereo in doubt; 11A), the Drug degradation in [2] was found to be 0%. For the same molecule, the pEC50 in [7] was 5.36; in [9] it was 6.14. Also, the EC50 result in series [6] and in series [8] was “Not Active” in each case.

In the case of `BP(=O)(OC[C@H]1O[C@@H](n2ccc(=O)[nH]c2=O)[C@H](O)[C@@H]1O)OP(=O)(O)OP(=O)(O)OC[C@H]1O[C@@H](n2ccc(=O)[nH]c2=O)[C@H](O)[C@@H]1O.CCCCN(CCCC)CCCC.CCCCN(CCCC)CCCC.CCCCN(CCCC)CCCC` (stereo in doubt; 11B), the outcome in series [10], in series [11], in [12] and in series [13] was inactive. Moreover, the outcome in series [14] was Active.

Turning to `BP(=O)(OC[C@H]1O[C@@H](n2cnc3c(N)ncnc32)[C@H](O)[C@@H]1O)OP(=O)(O)OP(=O)(O)OP(=O)(O)OC[C@H]1O[C@@H](n2cnc3c(N)ncnc32)[C@H](O)[C@@H]1O.CCCCN(CCCC)CCCC.CCCCN(CCCC)CCCC.CCCCN(CCCC)CCCC.CCCCN(CCCC)CCCC` (stereo in doubt; 12A), in series [2], the Drug degradation came to 2.5%. Further, the pEC50 in [7] is 5.83; in [6] (read-out: EC50), 4.59. Further, the EC50 result in series [8] and in series [9] was “Not Active” each time.

Consider `BP(=O)(OC[C@H]1O[C@@H](n2ccc(=O)[nH]c2=O)[C@H](O)[C@@H]1O)OP(=O)(O)OP(=O)(O)OP(=O)(O)OC[C@H]1O[C@@H](n2ccc(=O)[nH]c2=O)[C@H](O)[C@@H]1O.CCCCN(CCCC)CCCC.CCCCN(CCCC)CCCC.CCCCN(CCCC)CCCC.CCCCN(CCCC)CCCC` (stereo in doubt; 13B), for which the result in [10], in [11], in series [12] and in series [13] was inactive. Besides, the outcome in series [14] was Active.

In the case of `Nc1ncnc2c1ncn2[C@@H]1O[C@H](COP(=O)(O)OP(=O)(O)OP(=O)(O)OP(=O)(O)OC[C@H]2O[C@@H](n3cnc4c(N)ncnc43)[C@H](O)[C@@H]2O)[C@@H](O)[C@H]1O` [DIADENOSINE TETRAPHOSPHATE], in series [1], the metabolised at 20 min is 17%.
